Test [1] concerns the target Sigma non-opioid intracellular receptor 1 (Cavia porcellus, UniProt Q60492). The experiment in a line: Displacement of (+)-[3H]pentazocine from sigma1 receptor in guinea pig brain membrane homogenates. Type of test: cell membranes. The gist of the method: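 Run on guinea pig brain membrane homogenate (~300 μg protein) with 5 nM (+)-[3H]pentazocine. 10 μM haloperidol defined nonspecific binding. IC50 came from nonlinear regression with a one-site fit.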

Test [2] concerns the target T1, Vesicular acetylcholine transporter (Homo sapiens, UniProt Q16572).
T1 sequence (Q16572 whole entry): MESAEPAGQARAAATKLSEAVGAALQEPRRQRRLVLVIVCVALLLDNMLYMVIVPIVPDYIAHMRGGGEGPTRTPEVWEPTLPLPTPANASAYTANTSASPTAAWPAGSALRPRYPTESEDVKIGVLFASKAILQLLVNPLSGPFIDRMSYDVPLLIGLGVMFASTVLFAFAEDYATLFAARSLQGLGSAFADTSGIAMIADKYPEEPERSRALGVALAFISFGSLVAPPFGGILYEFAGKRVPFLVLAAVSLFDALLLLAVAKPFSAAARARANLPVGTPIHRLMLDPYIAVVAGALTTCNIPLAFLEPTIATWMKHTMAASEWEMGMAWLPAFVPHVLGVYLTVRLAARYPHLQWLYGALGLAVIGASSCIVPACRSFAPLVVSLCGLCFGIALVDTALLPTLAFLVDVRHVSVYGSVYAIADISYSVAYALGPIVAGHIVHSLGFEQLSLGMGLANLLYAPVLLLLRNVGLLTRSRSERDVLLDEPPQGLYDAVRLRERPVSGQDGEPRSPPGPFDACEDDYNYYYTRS
The experiment in a line: Displacement of [3H]-vesamicol from human VAChT after 24 hrs by liquid scintillation spectrometry analysis. In general terms: Displacement assays read how much labelled ligand stays bound in the presence of the test substance.

Test [3] can be described thus: Displacement of [3H]DTG from sigma2 receptor in rat liver membrane homogenates. Type of test: cell membranes. In outline: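 Run on rat liver membrane homogenate (~300 μg protein) with ~5 nM [3H]DTG plus 1 μM (+)-pentazocine to mask σ1 sites. 10 μM haloperidol defined nonspecific binding. IC50 came from nonlinear regression.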

This passage reports Ki results from ChEMBL document CHEMBL3596119, “Synthesis and biological characterization of a promising F-18 PET tracer for vesicular acetylcholine transporter” (Bioorg Med Chem, 2015).

Sequence of Sigma non-opioid intracellular receptor 1 (Q60492 whole entry): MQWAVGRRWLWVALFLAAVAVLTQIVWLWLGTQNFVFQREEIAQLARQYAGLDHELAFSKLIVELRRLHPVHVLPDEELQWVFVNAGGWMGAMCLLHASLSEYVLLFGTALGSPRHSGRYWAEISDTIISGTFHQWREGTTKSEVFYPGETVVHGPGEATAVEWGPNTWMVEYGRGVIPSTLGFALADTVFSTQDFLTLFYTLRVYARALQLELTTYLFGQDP

In general, Ki refers to a dissociation constant, usually derived from enzyme kinetics or from competition with a known ligand. A low value points to tighter binding. Regarding `O=C(c1ccc(OCCF)cc1)C1CCN([C@@H]2Cc3ccccc3C[C@H]2O)CC1`, the values for the Ki in test [1], in test [2] and in test [3] were 0.0132 µM, 0.00174 µM and 1.89 µM, respectively.

With `O=C(c1ccc(F)cc1)C1CCN(C2Cc3c(cccc3OCCF)CC2O)CC1` (single isomer, unassigned; (+)), in test [3], the inhibition constant Ki stood at 7.8 µM.

For the compound `O=C(c1ccc(F)cc1)C1CCN(C2Cc3c(cccc3OCCF)CC2O)CC1` (single isomer, unassigned; (-)), the inhibitory constant (Ki) in test [3] is above 10 µM.

`O=C(c1ccc(F)cc1)c1cccc2c1C[C@@H](N1CCC(c3ccccc3)CC1)[C@H](O)C2` returned an inhibition constant Ki in test [3] of 0.251 µM.

Take `O=C(c1ccc(F)cc1)C1CCN([C@@H]2Cc3c(O)cccc3C[C@H]2O)CC1`: the Ki stood at 8.64 µM in test [1], 0.00464 µM in test [2] and 1.85 µM in test [3].

`O=C(c1ccc(F)cc1)C1CCN([C@@H]2Cc3c(cccc3OCCF)C[C@H]2O)CC1` (racemic): the figures for the Ki in test [1] and in test [3] were 0.821 µM and above 10 µM, respectively.

As for `O=C(c1ccc(F)cc1)C1CCN([C@@H]2Cc3cccc(OCCF)c3C[C@H]2O)CC1` (racemic), the inhibition constant Ki in test [1] is above 10 µM; in test [3] it was 7.15 µM.

Consider `O=C(c1ccc(OCCOCCOCCF)cc1)C1CCN([C@@H]2Cc3ccccc3C[C@H]2O)CC1`, for which the figures for the Ki in test [1], in test [2] and in test [3] were above 10 µM, 0.00123 µM and above 10 µM, respectively.

In the case of `O=C(c1ccc(F)cc1)C1CCN([C@@H]2Cc3cccc(O)c3C[C@H]2O)CC1`, the Ki in test [1] turned out to be 0.0287 µM; in test [2] it was 0.0562 µM; in test [3], 2.6 µM.

In the case of `O=C(c1ccc(OCCOCCF)cc1)C1CCN([C@@H]2Cc3ccccc3C[C@H]2O)CC1`, the Ki in test [1] was found to be 1.58 µM; in test [2] it was 0.00087 µM; in test [3], 8.2 µM.

In test [3], `O[C@@H]1CCCC[C@H]1N1CCC(c2ccccc2)CC1` [VESAMICOL] came in with a Ki of 0.346 µM.
